≈ marks a conversion by molar mass, not a printed value.
Key:
[1] = system: Staphylococcus aureus; test: Antibacterial activity against Staphylococcus aureus at […] after 24 hrs by agar diffusion method; format: functional
In short: (§1)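 Single-concentration antibacterial screen at 100 μg/50 μL per test against the standard bacterial strains.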

[2] = system: Bacillus subtilis; test: Antibacterial activity against Bacillus subtilis at […] after 24 hrs by agar diffusion method; format: functional; in short: as §1
[3] = system: Escherichia coli; test: Antibacterial activity against Escherichia coli at […] after 24 hrs by agar diffusion method; format: functional; in short: as §1
[4] = system: Pseudomonas aeruginosa; test: Antibacterial activity against Pseudomonas aeruginosa at 100 ug/[…] after 24 hrs by agar diffusion method; format: functional; in short: as §1
[5] = system: Staphylococcus aureus; test: Antibacterial activity against Staphylococcus aureus after 18 to 24 hrs by broth microdilution method; format: functional
[6] = system: Bacillus subtilis; test: Antibacterial activity against Bacillus subtilis after 18 to 24 hrs by broth microdilution method; format: functional
[7] = system: Escherichia coli; test: Antibacterial activity against Escherichia coli after 18 to 24 hrs by broth microdilution method; format: functional
[8] = system: Pseudomonas aeruginosa; test: Antibacterial activity against Pseudomonas aeruginosa after 18 to 24 hrs by broth microdilution method; format: functional
[9] = system: Rattus norvegicus; test: Antiinflammatory activity in Wistar rat assessed as protection against carrageenan-induced paw edema at 100 mg/kg, po administered 1 hr before carrageenan challenge measured after 30 mins; format: functional
[10] = system: Rattus norvegicus; test: Antiinflammatory activity in Wistar rat assessed as protection against carrageenan-induced paw edema at 100 mg/kg, po administered 1 hr before carrageenan challenge measured after 1 hr; format: functional
[11] = system: Rattus norvegicus; test: Antiinflammatory activity in Wistar rat assessed as protection against carrageenan-induced paw edema at 100 mg/kg, po administered 1 hr before carrageenan challenge measured after 2 hrs; format: functional
[12] = system: Rattus norvegicus; test: Antiinflammatory activity in Wistar rat assessed as protection against carrageenan-induced paw edema at 100 mg/kg, po administered 1 hr before carrageenan challenge measured after 3 hrs; format: functional
[13] = system: Rattus norvegicus; test: Antiinflammatory activity in Wistar rat assessed as protection against carrageenan-induced paw edema at 100 mg/kg, po administered 1 hr before carrageenan challenge measured after 4 hrs; format: functional
[14] = system: MCF7; test: Cytotoxicity against estrogen receptor-positive human MCF7 cells assessed as inhibition of cell proliferation at 1 ug/ml after 24 hrs by MTT assay; format: functional; details: MCF7, 24 h
In short: (§2)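 MTT assay on MCF-7 human breast cancer cells, Taxol as reference; percentage inhibition of cell proliferation read at graded concentrations from 0.1 to 50 μg/mL (typically five or six levels per compound); IC50 in μg/mL derived from the inhibition series.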

[15] = system: MCF7; test: Cytotoxicity against estrogen receptor-positive human MCF7 cells assessed as inhibition of cell proliferation at 2 ug/ml after 24 hrs by MTT assay; format: functional; details: MCF7, 24 h; in short: as §2
[16] = system: MCF7; test: Cytotoxicity against estrogen receptor-positive human MCF7 cells assessed as inhibition of cell proliferation at 4 ug/ml after 24 hrs by MTT assay; format: functional; details: MCF7, 24 h; in short: as §2
[17] = system: MCF7; test: Cytotoxicity against estrogen receptor-positive human MCF7 cells assessed as inhibition of cell proliferation at 0.5 ug/ml after 24 hrs by MTT assay; format: functional; details: MCF7, 24 h; in short: as §2
[18] = system: MCF7; test: Cytotoxicity against estrogen receptor-positive human MCF7 cells assessed as inhibition of cell proliferation at 6 ug/ml after 24 hrs by MTT assay; format: functional; details: MCF7, 24 h; in short: as §2
[19] = system: MCF7; test: Cytotoxicity against estrogen receptor-positive human MCF7 cells assessed as inhibition of cell proliferation at 8 ug/ml after 24 hrs by MTT assay; format: functional; details: MCF7, 24 h; in short: as §2
[20] = system: MCF7; test: Cytotoxicity against estrogen receptor-positive human MCF7 cells assessed as inhibition of cell proliferation after 24 hrs by MTT assay; format: functional, cell-based; details: Homo sapiens, MCF7, 24 h; read-out: IC50; in short: as §2
[21] = system: MCF7; test: Cytotoxicity against estrogen receptor-positive human MCF7 cells assessed as inhibition of cell proliferation at 5 ug/ml after 24 hrs by MTT assay; format: functional; details: MCF7, 24 h; in short: as §2
[22] = system: MCF7; test: Cytotoxicity against estrogen receptor-positive human MCF7 cells assessed as inhibition of cell proliferation at 3 ug/ml after 24 hrs by MTT assay; format: functional; details: MCF7, 24 h; in short: as §2
[23] = system: MCF7; test: Cytotoxicity against estrogen receptor-positive human MCF7 cells assessed as inhibition of cell proliferation at 0.1 ug/ml after 24 hrs by MTT assay; format: functional; details: MCF7, 24 h; in short: as §2
[24] = system: MCF7; test: Cytotoxicity against estrogen receptor-positive human MCF7 cells assessed as inhibition of cell proliferation at 0.25 ug/ml after 24 hrs by MTT assay; format: functional; details: MCF7, 24 h; in short: as §2
[25] = system: MCF7; test: Cytotoxicity against estrogen receptor-positive human MCF7 cells assessed as inhibition of cell proliferation at 2.5 ug/ml after 24 hrs by MTT assay; format: functional; details: MCF7, 24 h; in short: as §2

## CC1=NN=C2OC(N)=C(C#N)C(c3ccc(Oc4nc(Cl)c(Cl)cc4Cl)cc3)C12 (stereo not given)
[1]
  inhibition zone (IZ): 15 mm
[2]
  inhibition zone (IZ): 20 mm
[3]
  inhibition zone (IZ): 22 mm
[4]
  inhibition zone (IZ): 14 mm
[5]
  MIC: 3.12 µg/mL (≈ 6.96 µM)
[6]
  MIC: 6.25 µg/mL (≈ 13.9 µM)
[7]
  MIC: 1.56 µg/mL (≈ 3.48 µM)
[8]
  MIC: 3.12 µg/mL (≈ 6.96 µM)
[9]
  Activity: 29.4%
[10]
  Activity: 50%
[11]
  Activity: 67.1%
[12]
  Activity: 72%
[13]
  Activity: 54.9%
[14]
  inhibition at 1 µg/mL: 17.4%
[15]
  inhibition at 2 µg/mL: 31.9%
[16]
  inhibition at 4 µg/mL: 42.5%
[17]
  inhibition at 0.5 µg/mL: 5.34%
[18]
  inhibition at 6 µg/mL: 65.2%
[19]
  inhibition at 8 µg/mL: 68.6%
[20]
  IC50: 4.46 µg/mL (≈ 9.95 µM)

## Cc1n[nH]c2c1C(c1cccs1)C(C#N)=C(N)O2 (stereo not given)
[1]
  inhibition zone (IZ): 15 mm
[2]
  inhibition zone (IZ): 18 mm
[3]
  inhibition zone (IZ): 20 mm
[4]
  inhibition zone (IZ): 14 mm
[5]
  MIC: 3.12 µg/mL (≈ 12.1 µM)
[6]
  MIC: 3.12 µg/mL (≈ 12.1 µM)
[7]
  MIC: 3.12 µg/mL (≈ 12.1 µM)
[8]
  MIC: 3.12 µg/mL (≈ 12.1 µM)
[9]
  Activity: 23.5%
[10]
  Activity: 38.8%
[11]
  Activity: 50.8%
[12]
  Activity: 64.5%
[13]
  Activity: 51.6%
[14]
  inhibition at 1 µg/mL: 0.28%
[21]
  inhibition at 5 µg/mL: 61.7%
[15]
  inhibition at 2 µg/mL: 19.1%
[22]
  inhibition at 3 µg/mL: 22%
[16]
  inhibition at 4 µg/mL: 41.8%
[20]
  IC50: 4.44 µg/mL (≈ 17.2 µM)

## Cc1[nH]nc2c1C(c1cccc(Oc3ccccc3)c1)C(C#N)=C(N)O2 (stereo not given)
[1]
  inhibition zone (IZ): 7 mm
[2]
  inhibition zone (IZ): 9 mm
[3]
  inhibition zone (IZ): 9 mm
[4]
  inhibition zone (IZ): 11 mm
[9]
  Activity: 17.6%
[10]
  Activity: 33.3%
[11]
  Activity: 47.9%
[12]
  Activity: 66.6%
[13]
  Activity: 61.5%
[14]
  inhibition at 1 µg/mL: 43.5%
[21]
  inhibition at 5 µg/mL: 83.7%
[17]
  inhibition at 0.5 µg/mL: 20.2%
[23]
  inhibition at 0.1 µg/mL: 8.26%
[24]
  inhibition at 0.25 µg/mL: 14%
[25]
  inhibition at 2.5 µg/mL: 68.6%
[20]
  IC50: 1.63 µg/mL (≈ 4.73 µM)

Reference: ChEMBL document CHEMBL2062449, “Eco-friendly synthesis and biological evaluation of substituted pyrano[2,3-c]pyrazoles” (Bioorg Med Chem Lett, 2012)
